The nature of assay [1]: In vitro binding affinity for human GABA-A receptor alpha-3-beta-3-gamma-2 subunits expressed in L(tk-) cell membranes. In short, it runs like this: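 Radioligand displacement on Ltk cell membranes expressing human α3β3γ2 receptors, with 1.8 nM [3H]Ro15-1788 as radioligand. Ki is the mean of two determinations that differed by less than 10%.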
Assay [2] concerns the target GABA A receptor alpha-4/beta-3/gamma-2 (Homo sapiens, UniProt P18507+P28472+P48169). The assay is described as follows: In vitro binding affinity for human GABA-A receptor alpha-4-beta-3-gamma-2 subunits expressed in L(tk-) cell membranes. Put shortly:
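Radioligand displacement on Ltk cell membranes expressing human α4β3γ2 receptors, with 8 nM [3H]Ro15-4513 as radioligand. Ki is the mean of two determinations that differed by less than 10%.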

Assay [3] concerns the target T1, GABA-A receptor; alpha-1/beta-3/gamma-2 (Homo sapiens, UniProt P14867+P18507+P28472).
T1 sequence (P14867 whole entry): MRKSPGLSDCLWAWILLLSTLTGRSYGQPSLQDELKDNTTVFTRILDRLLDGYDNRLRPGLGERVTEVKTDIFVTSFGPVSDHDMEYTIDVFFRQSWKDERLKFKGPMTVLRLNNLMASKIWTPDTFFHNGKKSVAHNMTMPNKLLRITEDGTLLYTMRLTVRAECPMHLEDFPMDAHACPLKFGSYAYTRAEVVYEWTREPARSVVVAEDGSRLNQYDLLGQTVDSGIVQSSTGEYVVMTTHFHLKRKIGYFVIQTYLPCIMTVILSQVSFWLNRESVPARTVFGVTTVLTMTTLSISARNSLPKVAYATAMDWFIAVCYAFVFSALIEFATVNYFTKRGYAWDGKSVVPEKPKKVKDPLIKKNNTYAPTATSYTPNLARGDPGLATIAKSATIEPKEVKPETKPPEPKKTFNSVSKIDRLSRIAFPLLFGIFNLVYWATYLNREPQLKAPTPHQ
T1 sequence (P18507 whole entry): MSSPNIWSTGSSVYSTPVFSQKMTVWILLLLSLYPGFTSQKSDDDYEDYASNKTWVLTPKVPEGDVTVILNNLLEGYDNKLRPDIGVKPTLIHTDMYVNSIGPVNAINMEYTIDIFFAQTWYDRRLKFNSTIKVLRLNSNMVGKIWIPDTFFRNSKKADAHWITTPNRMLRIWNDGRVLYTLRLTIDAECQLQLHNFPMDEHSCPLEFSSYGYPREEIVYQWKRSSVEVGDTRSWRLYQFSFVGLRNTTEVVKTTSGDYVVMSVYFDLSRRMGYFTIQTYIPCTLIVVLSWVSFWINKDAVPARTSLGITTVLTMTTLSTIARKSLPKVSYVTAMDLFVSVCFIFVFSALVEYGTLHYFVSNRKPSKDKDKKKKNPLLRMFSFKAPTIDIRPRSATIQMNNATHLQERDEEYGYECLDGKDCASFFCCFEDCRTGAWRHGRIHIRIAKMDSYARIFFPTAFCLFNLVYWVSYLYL
T1 sequence (P28472 whole entry): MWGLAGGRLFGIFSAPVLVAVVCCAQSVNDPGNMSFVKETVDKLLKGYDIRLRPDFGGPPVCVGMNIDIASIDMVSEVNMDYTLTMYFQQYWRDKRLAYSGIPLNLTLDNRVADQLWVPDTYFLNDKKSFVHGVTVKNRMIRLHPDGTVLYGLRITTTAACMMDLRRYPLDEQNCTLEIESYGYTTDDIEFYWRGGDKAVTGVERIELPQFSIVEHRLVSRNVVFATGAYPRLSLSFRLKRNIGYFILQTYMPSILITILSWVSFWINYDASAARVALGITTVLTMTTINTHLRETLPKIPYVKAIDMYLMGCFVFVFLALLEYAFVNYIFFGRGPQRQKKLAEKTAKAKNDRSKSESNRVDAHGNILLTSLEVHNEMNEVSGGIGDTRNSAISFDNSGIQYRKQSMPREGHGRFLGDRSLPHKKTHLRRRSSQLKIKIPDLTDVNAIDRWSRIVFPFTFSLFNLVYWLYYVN
Put plainly: In vitro binding affinity for human GABA-A receptor alpha-1-beta-3-gamma-2 subunits expressed in L(tk-) cell membranes. In short, it runs like this: (§1)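 Radioligand displacement on membranes of […] cells expressing human αβ3γ2 receptors, using 1.8 nM [³H]Ro15-1788. Ki taken as the mean of two determinations that differed by less than 10%.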

The target of assay [4] is T2, GABA-A receptor; alpha-2/beta-3/gamma-2 (Homo sapiens, UniProt P18507+P28472+P47869).
T2 sequence (P18507 whole entry): T1 sequence (P18507 whole entry)
T2 sequence (P28472 whole entry): T1 sequence (P28472 whole entry)
T2 sequence (P47869 whole entry): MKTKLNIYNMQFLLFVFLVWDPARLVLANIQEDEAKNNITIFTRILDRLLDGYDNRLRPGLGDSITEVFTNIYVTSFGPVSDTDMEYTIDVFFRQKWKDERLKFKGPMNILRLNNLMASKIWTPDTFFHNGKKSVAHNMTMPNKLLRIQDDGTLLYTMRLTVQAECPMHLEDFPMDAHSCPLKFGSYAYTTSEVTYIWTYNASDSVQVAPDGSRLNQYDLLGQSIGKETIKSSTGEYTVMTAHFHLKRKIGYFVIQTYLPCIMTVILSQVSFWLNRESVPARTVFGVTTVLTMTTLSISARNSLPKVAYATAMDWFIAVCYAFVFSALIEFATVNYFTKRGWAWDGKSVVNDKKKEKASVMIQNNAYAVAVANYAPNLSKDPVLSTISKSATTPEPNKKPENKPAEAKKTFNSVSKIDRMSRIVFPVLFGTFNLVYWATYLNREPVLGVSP
Put plainly: In vitro binding affinity for human GABA-A receptor alpha-2-beta-3-gamma-2 subunits expressed in L(tk-) cell membranes. Put shortly:
as §1

Assay [5] has as its target T3, GABA-A receptor; alpha-5/beta-3/gamma-2 (Homo sapiens, UniProt P18507+P28472+P31644).
T3 sequence (P18507 whole entry): T1 sequence (P18507 whole entry)
T3 sequence (P28472 whole entry): T1 sequence (P28472 whole entry)
T3 sequence (P31644 whole entry): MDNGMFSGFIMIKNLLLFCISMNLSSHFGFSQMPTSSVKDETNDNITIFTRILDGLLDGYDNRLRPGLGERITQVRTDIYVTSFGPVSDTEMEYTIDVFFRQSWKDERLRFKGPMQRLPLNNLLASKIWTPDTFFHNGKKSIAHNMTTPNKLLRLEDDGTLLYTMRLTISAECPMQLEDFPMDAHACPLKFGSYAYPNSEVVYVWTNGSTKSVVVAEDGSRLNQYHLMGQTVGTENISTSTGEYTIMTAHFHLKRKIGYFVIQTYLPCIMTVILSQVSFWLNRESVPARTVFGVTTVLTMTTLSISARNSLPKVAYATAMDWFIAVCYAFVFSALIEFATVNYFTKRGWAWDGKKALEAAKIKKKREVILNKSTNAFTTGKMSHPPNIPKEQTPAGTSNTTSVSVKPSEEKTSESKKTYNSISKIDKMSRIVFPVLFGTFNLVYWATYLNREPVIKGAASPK
The assay is described as follows: In vitro binding affinity for human GABA-A receptor alpha-5-beta-3-gamma-2 subunits expressed in L(tk-) cell membranes. In short, it runs like this: as §1

In assay [6] the target is GABA-A receptor; alpha-6/beta-3/gamma-2 (Homo sapiens, UniProt P18507+P28472+Q16445). The assay is described as follows: In vitro binding affinity for human GABA-A receptor alpha-6-beta-3-gamma-2 subunits expressed in L(tk-) cell membranes.
GABA-A receptor; alpha-6/beta-3/gamma-2, sequence (Q16445 whole entry, one chain of several): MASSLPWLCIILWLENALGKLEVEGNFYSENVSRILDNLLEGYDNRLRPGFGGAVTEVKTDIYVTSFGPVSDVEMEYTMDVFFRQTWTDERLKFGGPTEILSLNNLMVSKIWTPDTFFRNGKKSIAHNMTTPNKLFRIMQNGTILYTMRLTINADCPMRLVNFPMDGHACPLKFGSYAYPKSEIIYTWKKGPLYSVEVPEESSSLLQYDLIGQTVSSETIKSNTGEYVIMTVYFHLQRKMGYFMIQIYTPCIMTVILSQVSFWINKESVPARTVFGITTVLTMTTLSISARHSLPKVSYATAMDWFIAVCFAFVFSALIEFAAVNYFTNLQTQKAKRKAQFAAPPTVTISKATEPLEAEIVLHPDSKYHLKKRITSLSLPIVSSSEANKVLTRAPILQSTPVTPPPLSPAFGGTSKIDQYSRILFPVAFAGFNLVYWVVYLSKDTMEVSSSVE

By Ki is commonly meant the dissociation constant of the complex between target and ligand, obtained from inhibition or displacement. Low values mean tighter binding, high ones weaker binding.

GABA A receptor alpha-4/beta-3/gamma-2, sequence (P48169 whole entry, one chain of several): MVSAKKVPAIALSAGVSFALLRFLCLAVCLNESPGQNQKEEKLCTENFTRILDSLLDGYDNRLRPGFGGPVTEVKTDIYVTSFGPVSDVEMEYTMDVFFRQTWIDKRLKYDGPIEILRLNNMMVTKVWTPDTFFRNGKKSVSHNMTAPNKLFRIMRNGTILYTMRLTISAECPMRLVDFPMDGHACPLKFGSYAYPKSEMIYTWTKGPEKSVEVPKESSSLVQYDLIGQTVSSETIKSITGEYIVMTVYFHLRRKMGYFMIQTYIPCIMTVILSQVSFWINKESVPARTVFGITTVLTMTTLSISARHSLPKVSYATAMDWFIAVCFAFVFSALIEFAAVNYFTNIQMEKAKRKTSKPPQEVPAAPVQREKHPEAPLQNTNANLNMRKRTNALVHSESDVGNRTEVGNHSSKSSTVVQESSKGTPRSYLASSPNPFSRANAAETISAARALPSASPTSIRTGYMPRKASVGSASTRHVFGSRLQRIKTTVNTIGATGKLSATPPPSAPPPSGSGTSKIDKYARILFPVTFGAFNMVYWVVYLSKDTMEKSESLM

Take `CN1Cc2c(C(=O)OC(C)(C)C)ncn2-c2ccc(C#C[Si](C)(C)C)cc2C1=O`: the Ki is 255 nM in assay [1] and 7.8 nM in assay [2].
`C#Cc1ccc2c(c1)C(=O)N(C)Cc1c(C(=O)OC(C)(C)C)ncn1-2` came in with a Ki in assay [1] of 18.7 nM.
The compound `CCOC(=O)c1ncn2c1[C@@H]1CCCN1C(=O)c1cc(OC)ccc1-2` returned a Ki in assay [1] of 24.5 nM.
`C#Cc1ccc2c(c1)C(=O)N(C)Cc1c(C(=O)OCC)ncn1-2`: the Ki in assay [1] was found to be 25.8 nM; in assay [2] it was 53 nM.
For `CCOC(=O)c1ncn2c1CN(C)C(=O)c1cc(N=[N+]=[N-])ccc1-2` [Ro-154513], the results for the Ki in assay [1] and in assay [3] were 25 nM and 33 nM, respectively.
Consider `CCOC(=O)c1ncn2c1CN(C)C(=O)c1cc(C#C[Si](C)(C)C)ccc1-2`, for which the Ki in assay [1] was determined as 198 nM.
Take `C#Cc1ccc2c(c1)C(=O)N(C)Cc1c(C(=O)OCCCOC(=O)c3ncn4c3CN(C)C(=O)c3cc(C#C)ccc3-4)ncn1-2`: the Ki is greater than 1000 nM in assay [4]; 858 nM in assay [1]; greater than 1000 nM in assay [3]; 1550 nM in assay [2]; 15 nM in assay [5]; greater than 2000 nM in assay [6].

Values taken from ChEMBL document CHEMBL1146597, “Synthesis, in vitro affinity, and efficacy of a bis 8-ethynyl-4H-imidazo[1,5a]- [1,4]benzodiazepine analogue, the first bivalent alpha5 subtype selective BzR/GABA(A) antagonist” (J Med Chem, 2003).
